Experimental data from publication PMC8165011 (European journal of medicinal chemistry, 2021).
Converted amounts (≈) assume the structure as drawn.

What was measured:
[1] = test system: S. aureus and E. faecalis biofilms; experiment: Biofilm inhibition and destruction at 4x and 8xMIC; type: cell-based; settings: 4x and 8xMIC (data not shown)
[2] = test system: S. aureus ATCC 25923 (MSSA); experiment: Multistep; type: cell-based; settings: sub-lethal exposure, 21 passages
[3] = test system: lipid synthesis in S. aureus ATCC 29213; experiment: Macromolecular synthesis inhibition: lipid synthesis; type: cell-based; settings: MIC
[4] = test system: human embryonic kidney (HEK293) cells; experiment: Cytotoxicity against HEK293 cell line; type: cell-based; settings: HEK293 IC50 / MIC for S. aureus ATCC 25923 and ATCC 700699; as high as
Procedure, shortened: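 HEK293 cells kept in EMEM with 10% FBS at 37 °C, 5% CO2. Seeded at 4000 cells/well and treated 24 h with a concentration range of test compound in DMSO. Resazurin (0.15 mg/ml solution as added) incubated 4 h more; fluorescence read at ex 560/em 590 nm. IC50 obtained by curve fitting; selectivity factor computed as IC50/MIC.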

[5] = test system: S. aureus ATCC 25923 preformed biofilm; experiment: Biofilm destruction assay; type: cell-based; settings: 2xMIC
[6] = test system: S. aureus ATCC 700699 (MRSA) stationary phase persister cells; experiment: Persister cell killing assay; type: cell-based; settings: for log reduction of persister cells: within 4 h
[7] = test system: S. aureus UAMS-1 catheter-associated biofilm; experiment: In vitro model of catheter-associated biofilm; type: cell-based; settings: after 2 days of exposure, 20xMIC (40 μg/ml), per catheter
S. aureus ATCC 33591 = experiment: Time kill assay; type: cell-based; settings: 4xMIC
Procedure, shortened: (§1)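 Log-phase culture diluted to ~5 × 10^6 CFU/ml in warm CAMHB and exposed to test compound at 4xMIC at 35 °C. Samples taken every 2 h, diluted 10-fold down to 10^-5, and viable counts done by 6×6 drop plating after 18–24 h at 35 °C. Each assay run in triplicate.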

S. aureus ATCC 700699 = experiment: Time kill assay; type: cell-based; settings: 4xMIC
Procedure, shortened: as §1

[8] = test system: DNA synthesis in S. aureus ATCC 29213; experiment: Macromolecular synthesis inhibition: DNA synthesis; type: cell-based; settings: 0.25xMIC
E. faecalis ATCC 29212 = experiment: Multistep; type: cell-based; settings: for increase in resistance (in words): through the 14th passage
[9] = test system: tested Gram-positive strains; experiment: MIC assay, summary over the tested Gram-positive strains; type: cell-based; settings: tested Gram-positive strains
Procedure, shortened: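 CLSI standard broth microdilution. Test compound started at 50 µg/ml and serially diluted 2-fold. Run in triplicate.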

[10] = test system: S. aureus ATCC 25923 biofilm; experiment: Biofilm inhibition assay; type: cell-based; settings: 2xMIC
Procedure, shortened: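 After 24 h at 35 °C: PBS washes, drying at 60 °C for 15 min, 0.1% (w/v) crystal violet for 15 min, solubilisation in 33% acetic acid, OD 620 nm. Controls: broth only, and bacteria with DMSO.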

[11] = test system: methicillin-sensitive clinical isolate of S. aureus UAMS-1; settings: breakpoint MIC used for comparison; ref not given; cited from earlier work
[12] = test system: E. faecalis clinical isolates (VRE); experiment: MIC against clinical isolates of E. faecalis; type: cell-based
[13] = test system: E. faecium clinical isolates (VRE); experiment: MIC against clinical isolates of E. faecium; type: cell-based
[14] = test system: S. aureus ATCC 700699 (MRSA); experiment: Multistep; type: cell-based; settings: sub-lethal exposure, 21 passages
[15] = test system: S. aureus clinical isolates (MSSA, MRSA); experiment: MIC against clinical isolates of S. aureus; type: cell-based; settings: Staphylococcus aureus
[16] = test system: E. faecalis ATCC 29212 preformed biofilm; experiment: Biofilm destruction assay; type: cell-based; settings: 2xMIC

O=C(O)c1ccc(-n2cc(CNc3cc(F)cc(C(F)(F)F)c3)c(-c3ccc(C(F)(F)F)cc3)n2)cc1 [Compound 59, 4-[4-[[3-fluoro-5-(trifluoromethyl)anilino]methyl]-3-[4-(trifluoromethyl)phenyl]pyrazol-1-yl]benzoic acid]
biofilm inhibition and destruction [1]: > 95%
passage at which MIC doubled [2]: 8 passage
inhibition of lipid synthesis [3]: 56.2%
Selectivity factor (IC50/MIC values) [4]: ≤ 13
preformed biofilm eliminated [5]: around 70%
log reduction of persister cells ([6]; 2xMIC): ~ 1 log
log reduction of persister cells ([6]; 8xMIC): ~ 3 log
average CFU counts [7]: 4.74 × 10^5 CFU
time to eliminate more than 3 log values (S. aureus ATCC 33591): ≤ 4 h
log values of bacteria eliminated (S. aureus ATCC 33591; within 4 h of treatment): more than 3 log
time to eliminate more than 3 log values (S. aureus ATCC 700699): ≤ 4 h
log values of bacteria eliminated (S. aureus ATCC 700699; within 4 h of treatment): more than 3 log
inhibition of DNA synthesis [8]: approximately 44%
increase in resistance (in words) (E. faecalis ATCC 29212): no increase in resistance
antimicrobial activity (in words) [9]: most potent compound

O=C(O)c1ccc(-n2cc(CNc3cc(Cl)c(F)c(Cl)c3)c(-c3ccc(C(F)(F)F)cc3)n2)cc1 [Compound 74, 4-[4-[(3,5-dichloro-4-fluoro-anilino)methyl]-3-[4-(trifluoromethyl)phenyl]pyrazol-1-yl]benzoic acid]
Selectivity factor (IC50/MIC values) [4]: ≤ 33
biofilm formation inhibited [10]: greater than 85%
log reduction of persister cells ([6]; 2xMIC): ~ 1 log
log reduction of persister cells ([6]; 4xMIC): ~ 1 log
log reduction of persister cells ([6]; 8xMIC): ~ 1 log
time to eliminate more than 3 log values (S. aureus ATCC 33591): ≤ 4 h
time to eliminate more than 3 log values (S. aureus ATCC 700699): ≤ 6 h
increase in resistance (in words) (E. faecalis ATCC 29212): no increase in resistance

CN[C@H](CC(C)C)C(=O)N[C@H]1C(=O)N[C@@H](CC(N)=O)C(=O)N[C@H]2C(=O)N[C@H]3C(=O)N[C@H](C(=O)N[C@H](C(=O)O)c4cc(O)cc(O)c4-c4cc3ccc4O)[C@H](O)c3ccc(c(Cl)c3)Oc3cc2cc(c3O[C@@H]2O[C@H](CO)[C@@H](O)[C@H](O)[C@H]2O[C@H]2C[C@](C)(N)[C@H](O)[C@H](C)O2)Oc2ccc(cc2Cl)[C@H]1O [vancomycin, Vancomycin]
biofilm inhibition and destruction [1]: > 95%
breakpoint MIC [11]: ≥ 2 µg/mL
MIC ([12]; E. faecalis 1091563, VRE): >32 µg/mL
MIC ([12]; E. faecalis 1091720, VRE): >32 µg/mL
MIC ([12]; E. faecalis 1094112, VRE): >32 µg/mL
MIC ([12]; E. faecalis 1100440, VRE): >32 µg/mL
MIC ([12]; Enterococcus faecalis, VRE): > 32 µg/mL
MIC ([13]; E. faecium 1088168, VRE): >32 µg/mL
MIC ([13]; E. faecium 1088925, VRE): >32 µg/mL
MIC ([13]; E. faecium 1089544, VRE): >32 µg/mL
MIC ([13]; E. faecium 1091282, VRE): >32 µg/mL
MIC ([13]; Enterococcus faecium, VRE): > 32 µg/mL
effect on viability of MRSA persisters (in words) ([6]; 64xMIC): did not affect the viability
average CFU counts [7]: 1.16 × 10^7 CFU
passage at which MIC doubled [14]: 7 passage
MIC ([15]; ATCC29213|MRSA|MSSA, S. aureus ATCC 29213, MSSA): 1 µg/mL (≈ 0.69 µM)
MIC ([15]; MRSA|MSSA, S. aureus 1088060, MSSA): 0.5 µg/mL (≈ 0.345 µM)
MIC ([15]; MRSA|MSSA, S. aureus 1088064, MRSA): 0.5 µg/mL (≈ 0.345 µM)
MIC ([15]; MRSA|MSSA, S. aureus 1088105, MSSA): 1 µg/mL (≈ 0.69 µM)
MIC ([15]; MRSA|MSSA, S. aureus 1088610, MRSA): 0.5 µg/mL (≈ 0.345 µM)
MIC ([15]; MRSA|MSSA, S. aureus 1088626, MSSA): 0.5 µg/mL (≈ 0.345 µM)
MIC ([15]; MRSA|MSSA, S. aureus 1088888, MRSA): 1 µg/mL (≈ 0.69 µM)
MIC ([15]; MRSA|MSSA, S. aureus 1089106, MRSA): 1 µg/mL (≈ 0.69 µM)
time to decrease bacterial concentration below detectable limits (S. aureus ATCC 33591): 8 h
time to decrease bacterial concentration below detectable limits (S. aureus ATCC 700699): 8 h
passage after which resistance increased (E. faecalis ATCC 29212; 14 passages): 7 passage
preformed biofilm destroyed [16]: around 70%
